As a reminder, the Emax is the maximal effect, on the per cent scale that the assay sets. For orientation: EC50 means the concentration at which the effect is half-maximal. A high value points to a need for much substance. By inhibition is commonly meant the relative decrease from the control value, in per cent. A high value points to a response far below the control.

Bounds are passed on as bounds.

The values that follow come from ChEMBL document CHEMBL3612021, “Structure-kinetics relationships of Capadenoson derivatives as adenosine A1 receptor agonists” (Eur J Med Chem, 2015).

Test [1] deals with T1, Adenosine receptor A1 (Homo sapiens) (UniProt P30542).
T1 sequence (whole entry): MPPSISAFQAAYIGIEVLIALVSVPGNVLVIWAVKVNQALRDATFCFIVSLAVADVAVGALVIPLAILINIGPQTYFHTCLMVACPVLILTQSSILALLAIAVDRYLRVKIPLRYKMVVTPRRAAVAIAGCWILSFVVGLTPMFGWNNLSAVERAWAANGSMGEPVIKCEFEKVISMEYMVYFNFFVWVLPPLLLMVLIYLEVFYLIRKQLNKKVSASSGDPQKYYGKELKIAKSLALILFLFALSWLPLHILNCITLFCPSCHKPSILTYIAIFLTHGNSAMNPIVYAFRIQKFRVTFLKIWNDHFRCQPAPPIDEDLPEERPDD
As to the kind of experiment: Displacement of [3H]DPCPX from human adenosine A1 receptor expressed in CHO cell membranes assessed as residence time by competition association assay. The procedure, abridged: (§1)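 Competition association assay on CHO cell membranes stably expressing hA1, with [3H]DPCPX as tracer. kon and koff come from these association curves (n ≥ 3, ± SEM). Residence time is shown alongside koff and corresponds to 1/koff in minutes.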
On the technique in general: In a radioligand displacement assay an active substance lowers the binding of a labelled ligand.

The target of test [2] is T1, Adenosine receptor A1 (Homo sapiens). The test can be described thus: Agonist activity at human adenosine A1 receptor expressed in CHO cell membranes by [35S]GTPgammaS binding assay relative to 100 uM CPA. Type of test: functional. The method in brief: (§2)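 CHO-hA1 membrane homogenates (3 µg) equilibrated 30 min at 25 °C in 50 mM Tris, 100 mM NaCl, 5 mM MgCl2, 1 mM EDTA, 1 mM DTT, 0.05% BSA, pH 7.4, with 3 µM GDP, saponin and ligand over a concentration range. [35S]GTPγS then added (final 0.3 nM) and incubated 90 min at 25 °C. Filtration on GF/B, ice-cold washes, scintillation counting. n = 3.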
A general note: Binding of GTPγS marks nucleotide exchange on a G protein.

The target in a further test is T2, Adenosine receptor A1 (Homo sapiens, UniProt P30542).
T2 sequence (P30542 whole entry): T1 sequence (whole entry)
As to the kind of experiment: Agonist activity at human adenosine A1 receptor expressed in CHO cell membranes by [35S]GTPgammaS binding assay. Type of test: functional. The method in brief: as §2

In test [3] the target is T1, Adenosine receptor A1 (Homo sapiens). The test can be described thus: Displacement of [3H]DPCPX from human adenosine A1 receptor expressed in CHO cell membranes assessed as kinetic rate index by measuring ratio of binding at earlier and later time points by competition association assay. The procedure, abridged: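 Dual-point competition association assay with [3H]DPCPX on CHO membranes stably expressing hA1. Specific binding is read at two time points in the presence of the test ligand. KRI is the ratio of binding at the earlier to the later time point (n = 2; both values reported).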

For test [4] the target is unchanged. The test can be described thus: Displacement of [3H]DPCPX from human adenosine A1 receptor expressed in CHO cell membranes at 1 uM by competition association assay.
In test [5] the target is Adenosine receptor A2a (Homo sapiens) (UniProt P29274). As to the kind of experiment: Displacement of [3H]ZM241385 from human adenosine A2A receptor expressed in HEK293 cell membranes at 1 uM by competition association assay.
Test [6] addresses T1, Adenosine receptor A1 (Homo sapiens). As to the kind of experiment: Displacement of [3H]DPCPX from human adenosine A1 receptor expressed in CHO cell membranes assessed as association rate constant by competition association assay. The procedure, abridged: as §1
Test [7] deals with T3, Adenosine receptor A2b (Homo sapiens) (UniProt P29275).
T3 sequence (whole entry): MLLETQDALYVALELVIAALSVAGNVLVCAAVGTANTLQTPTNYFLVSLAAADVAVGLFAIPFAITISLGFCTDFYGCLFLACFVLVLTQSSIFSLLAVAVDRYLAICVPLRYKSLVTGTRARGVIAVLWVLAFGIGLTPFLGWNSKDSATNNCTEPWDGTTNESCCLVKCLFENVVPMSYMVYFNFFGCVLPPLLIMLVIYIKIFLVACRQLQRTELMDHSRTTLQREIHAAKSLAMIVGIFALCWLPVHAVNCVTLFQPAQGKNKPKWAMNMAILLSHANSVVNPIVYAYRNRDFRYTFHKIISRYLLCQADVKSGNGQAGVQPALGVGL
The test can be described thus: Displacement of [3H]PSB603 from human adenosine A2B receptor expressed in CHO cell membranes at 1 uM by competition association assay. The procedure, abridged: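 Single-point test at 1 µM measuring percent displacement of specific [3H]PSB603 binding on CHO membranes stably expressing human A2B receptors.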

The target of test [8] is T1, Adenosine receptor A1 (Homo sapiens). The test can be described thus: Displacement of [3H]DPCPX from human adenosine A1 receptor expressed in CHO cell membranes assessed as dissociation rate constant by competition association assay. The method in brief: as §1
For test [9], the target named is T4, Adenosine receptor A3 (Homo sapiens) (UniProt P0DMS8).
T4 sequence (whole entry): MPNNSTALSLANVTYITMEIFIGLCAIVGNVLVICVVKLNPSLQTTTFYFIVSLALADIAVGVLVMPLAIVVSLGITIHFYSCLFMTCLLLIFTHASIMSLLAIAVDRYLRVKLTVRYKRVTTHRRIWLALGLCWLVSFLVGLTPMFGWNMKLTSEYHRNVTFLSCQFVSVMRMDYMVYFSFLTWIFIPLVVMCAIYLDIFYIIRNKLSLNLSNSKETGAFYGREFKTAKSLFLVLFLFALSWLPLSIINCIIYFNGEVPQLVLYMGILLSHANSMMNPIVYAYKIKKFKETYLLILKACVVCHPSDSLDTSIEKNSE
As to the kind of experiment: Displacement of [3H]PSB11 from human adenosine A3 receptor expressed in CHO cell membranes at 1 uM by competition association assay. The method in brief:
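Single-point screen at 1 µM measuring displacement of specific [3H]PSB11 binding on CHO cell membranes stably expressing human A3 receptors.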

Test [10] concerns the target Adenosine receptors; A1 & A3 (Homo sapiens) (UniProt P30542+P0DMS8). The test can be described thus: Selectivity for human adenosine A1 receptor expressed in CHO cell membranes over human adenosine A3 receptor expressed in CHO cell membrane. Type of test: cell-based.

Adenosine receptor A2a (Homo sapiens), sequence (P29274 whole entry): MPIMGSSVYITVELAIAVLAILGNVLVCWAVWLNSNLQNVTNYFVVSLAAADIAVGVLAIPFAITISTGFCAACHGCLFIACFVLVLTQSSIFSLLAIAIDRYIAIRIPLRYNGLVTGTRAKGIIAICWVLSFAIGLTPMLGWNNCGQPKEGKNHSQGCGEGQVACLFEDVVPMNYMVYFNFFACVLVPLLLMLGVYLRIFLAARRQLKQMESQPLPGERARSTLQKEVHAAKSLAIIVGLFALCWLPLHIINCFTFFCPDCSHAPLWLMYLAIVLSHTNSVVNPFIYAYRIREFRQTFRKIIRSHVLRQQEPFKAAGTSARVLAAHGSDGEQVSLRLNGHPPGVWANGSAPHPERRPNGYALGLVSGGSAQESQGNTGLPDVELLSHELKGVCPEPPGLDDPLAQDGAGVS

On to `N#Cc1c(N)nc(SCc2csc(-c3ccc(Cl)cc3)n2)c(C#N)c1-c1ccc(OCCO)cc1` [CAPADENOSON], for which, in test [1], the TIME is 0.463 h. This compound gave a maximum response (Emax) in [2] of 97%. At Adenosine receptor A1, this compound showed an EC50 of 1.1 nM. Moreover, the Ratio in [3] came to 1.42. Besides, the inhibition in [4] is more than 80%; in test [5], 0%; in [7], 2.5%; in test [9] it was 1.2%. In addition, the K in test [6] amounted to 2.4 ×10⁷ /M/min; in test [8], 0.036 min⁻¹. Also, the Selectivity ratio in test [10] was more than 100.

As for `COc1ccc(-c2c(C#N)c(N)nc(SCc3csc(-c4ccc(Cl)cc4)n3)c2C#N)cc1`, the TIME in [1] turned out to be 2.2 h. This compound displayed an Emax in [2] of 83%. The compound also gave an EC50 at Adenosine receptor A1 of 2.9 nM. The Ratio in test [3] is 2.55. Moreover, the inhibition in test [4] is more than 80%; in test [5] it was 5.8%; in test [7] it was 20%; in test [9] it was 19%. For the same compound, the results for the K in test [6] and in test [8] were 2.6 ×10⁶ /M/min and 0.0076 min⁻¹, respectively. Further, the Selectivity ratio in test [10] was more than 100.

`COc1ccc(-c2c(C#N)c(N)nc(SCc3csc(N4CCOCC4)n3)c2C#N)cc1` returned an Emax in [2] of 104%. It took 1.9 nM to reach a half-maximal effect at Adenosine receptor A1 (EC50). Besides, the Ratio in test [3] was determined as 1.12. Further, the inhibition is more than 80% in test [4], 0% in test [5], 0% in test [7] and 51% in test [9]. The Selectivity ratio in test [10] is more than 100.
